Source: ChEMBL document CHEMBL2439987, “TRPV1 antagonist with high analgesic efficacy: 2-Thio pyridine C-region analogues of 2-(3-fluoro-4-methylsulfonylaminophenyl)propanamides” (Bioorg Med Chem, 2013)
Calls of active or inactive are those of the source. No cut-off for these calls is given here.

How the values were obtained:
[1] = molecular target: T1, Transient receptor potential cation channel subfamily V member 1 (Homo sapiens, UniProt Q8NER1); assay: Antagonist activity at human TRPV1 expressed in CHOK1 cells assessed as inhibition of capsaicin-induced activity by FLIPR assay; type: cell-based, CHO-K1
[2] = molecular target: T1, Transient receptor potential cation channel subfamily V member 1; assay: Antagonist activity at human TRPV1 expressed in CHOK1 cells assessed as inhibition of pH-induced activity by FLIPR assay; type: cell-based, CHO-K1; details: for inhibition: CHO-K1
Mus musculus = assay: Inhibition of capsaicin-induced hypothermia in NMRI mouse at 0.3 mg/kg, po administered 15 mins prior challenge measured at 30 mins post-challenge; type: functional, organism-based; set-up: dose 0.3 mg/kg
[3] = molecular target: T1, Transient receptor potential cation channel subfamily V member 1; assay: Antagonist activity at human TRPV1 expressed in CHOK1 cells assessed as inhibition of N-arachidonoyl dopamine-induced activity after 5 mins by FLIPR assay
Rattus norvegicus [4] = assay: Analgesic activity in CCI-induced Sprague-Dawley rat neuropathic pain model assessed as reduction in paw withdrawal measured 45 mins after po administration; type: functional
Outline: (§1)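 Chronic constriction injury (Bennett model) of neuropathic pain in rats, read out as cold allodynia. Compound given orally and compared with vehicle. Effect expressed as % maximal possible effect (MPE), with n = 10 per group, mean ± SEM, and p < 0.05 versus vehicle. ED50 taken from the dose–response.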

Rattus norvegicus [5] = assay: Analgesic activity in CCI-induced Sprague-Dawley rat neuropathic pain model assessed as reduction in paw withdrawal at 10 mg/kg, po measured 45 mins post compound administration relative to control; type: functional; outline: as §1
[6] = molecular target: T1, Transient receptor potential cation channel subfamily V member 1; assay: Antagonist activity at human TRPV1 expressed in CHOK1 cells assessed as inhibition of 45 degC heat-induced activity after 5 mins by FLIPR assay; type: cell-based, CHO-K1

T1 sequence (Q8NER1 whole entry): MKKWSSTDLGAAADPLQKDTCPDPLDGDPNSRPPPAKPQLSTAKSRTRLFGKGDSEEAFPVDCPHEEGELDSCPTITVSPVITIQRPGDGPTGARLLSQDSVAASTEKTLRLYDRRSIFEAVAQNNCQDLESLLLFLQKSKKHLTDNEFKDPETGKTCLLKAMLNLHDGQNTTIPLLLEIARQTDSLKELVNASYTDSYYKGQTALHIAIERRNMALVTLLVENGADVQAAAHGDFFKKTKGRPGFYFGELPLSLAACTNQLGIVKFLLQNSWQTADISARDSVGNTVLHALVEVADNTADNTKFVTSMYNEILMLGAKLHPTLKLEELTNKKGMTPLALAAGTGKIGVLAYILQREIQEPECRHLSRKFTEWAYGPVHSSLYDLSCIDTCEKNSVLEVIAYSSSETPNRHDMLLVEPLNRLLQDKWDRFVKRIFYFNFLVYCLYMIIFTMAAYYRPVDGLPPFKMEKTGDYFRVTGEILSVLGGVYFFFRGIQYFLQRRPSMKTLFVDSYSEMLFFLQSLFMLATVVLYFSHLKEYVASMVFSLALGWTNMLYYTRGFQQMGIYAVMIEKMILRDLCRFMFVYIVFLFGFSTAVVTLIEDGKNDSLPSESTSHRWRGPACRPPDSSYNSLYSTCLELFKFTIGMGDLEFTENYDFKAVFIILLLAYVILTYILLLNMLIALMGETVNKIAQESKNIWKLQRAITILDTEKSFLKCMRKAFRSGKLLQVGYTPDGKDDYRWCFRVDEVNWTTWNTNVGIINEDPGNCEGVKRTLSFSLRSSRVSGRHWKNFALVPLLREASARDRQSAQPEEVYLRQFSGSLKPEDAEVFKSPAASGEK

SMILES | Ki ([1]; read-out: Ki) [nM] | IC50 [2] [nM] | inhibition [2] | also measured
CC(C)CCSc1nc(C(F)(F)F)ccc1CNC(=O)C(C)c1ccc(NS(C)(=O)=O)c(F)c1 (centres undefined) | 0.7 | 82 |  | 
CC(C(=O)NCc1ccc(C(F)(F)F)nc1SCCCN1CCCCC1)c1ccc(NS(C)(=O)=O)c(F)c1 (centres undefined) | 3 | 250 |  | 
CC(C(=O)NCc1ccc(C(F)(F)F)nc1SCCCN1CCOCC1)c1ccc(NS(C)(=O)=O)c(F)c1 (centres undefined) |  |  | inactive | Ki ([1]; cho-k1): Not Active
CC(C(=O)NCc1ccc(C(F)(F)F)nc1[S+]([O-])C1CCCCC1)c1ccc(NS(C)(=O)=O)c(F)c1 (centres undefined) |  |  | inactive | Ki ([1]; cho-k1): Not Active
CCCCCCSc1nc(C(F)(F)F)ccc1CNC(=O)C(C)c1ccc(NS(C)(=O)=O)c(F)c1 (centres undefined) | 5.6 | 719 |  | 
COC(=O)CCSc1nc(C(F)(F)F)ccc1CNC(=O)C(C)c1ccc(NS(C)(=O)=O)c(F)c1 (centres undefined) | 48.2 | 1100 |  | 
CC(C(=O)NCc1ccc(C(F)(F)F)nc1SCCCO)c1ccc(NS(C)(=O)=O)c(F)c1 (centres undefined) |  |  |  | Ki ([1]; cho-k1): Not Active
CC(C(=O)NCc1ccc(C(F)(F)F)nc1SCCCN1CCCC1)c1ccc(NS(C)(=O)=O)c(F)c1 (centres undefined) | 3.3 | 312 |  | 
CC(C(=O)NCc1ccc(C(F)(F)F)nc1S(=O)(=O)C1CCCCC1)c1ccc(NS(C)(=O)=O)c(F)c1 (centres undefined) |  |  | inactive | Ki ([1]; cho-k1): Not Active
CCCCCSc1nc(C(F)(F)F)ccc1CNC(=O)C(C)c1ccc(NS(C)(=O)=O)c(F)c1 (centres undefined) | 2.5 | 95.6 |  | 
CC(C(=O)NCc1ccc(C(F)(F)F)nc1SC1CCCC1)c1ccc(NS(C)(=O)=O)c(F)c1 (centres undefined) | 1.2 |  | inactive | 
CC1CCN(CCCSc2nc(C(F)(F)F)ccc2CNC(=O)C(C)c2ccc(NS(C)(=O)=O)c(F)c2)CC1 (centres undefined) | 2.9 | 217 |  | 
C[C@@H](C(=O)NCc1ccc(C(F)(F)F)nc1SC1CCCCC1)c1ccc(NS(C)(=O)=O)c(F)c1 | 43.5 |  | inactive | 
CC(C(=O)NCc1ccc(C(F)(F)F)nc1SCCC(=O)N1CCCC1)c1ccc(NS(C)(=O)=O)c(F)c1 (centres undefined) | 85 |  | inactive | 
CC(C(=O)NCc1ccc(C(F)(F)F)nc1SC1CCC(C(C)(C)C)CC1)c1ccc(NS(C)(=O)=O)c(F)c1 (centres undefined) | 2.6 | 89.6 |  | 
CC(C(=O)NCc1ccc(C(F)(F)F)nc1SCC1CCCCC1)c1ccc(NS(C)(=O)=O)c(F)c1 (centres undefined) | 2.3 | 254 |  | 
CC(C(=O)NCc1ccc(C(F)(F)F)nc1SC1CCCCC1)c1ccc(NS(C)(=O)=O)c(F)c1 (centres undefined) |  |  | inactive | 
CC1CCC(Sc2nc(C(F)(F)F)ccc2CNC(=O)C(C)c2ccc(NS(C)(=O)=O)c(F)c2)CC1 (centres undefined) | 0.5 | 180 |  | 
C[C@H](C(=O)NCc1ccc(C(F)(F)F)nc1SC1CCCCC1)c1ccc(NS(C)(=O)=O)c(F)c1 | 0.4 | > 1000 |  | inhibition (Mus musculus): Active; Ki [3]: 0.05 nM; Activity (Rattus norvegicus [4]): Dose-dependent effect; ED50 (Rattus norvegicus [4]; 0.75 h): 0.19 mg/kg; %max (Rattus norvegicus [5]): 75%; IC50 [6]: 22.3 nM
CC(C(=O)NCc1ccc(C(F)(F)F)nc1SC1CCCCC1C)c1ccc(NS(C)(=O)=O)c(F)c1 (centres undefined) | 1.9 |  | inactive | 
CCC1CCC(Sc2nc(C(F)(F)F)ccc2CNC(=O)C(C)c2ccc(NS(C)(=O)=O)c(F)c2)CC1 (centres undefined) | 1 |  | inactive | 
CC(C(=O)NCc1ccc(C(F)(F)F)nc1SCCCN(C)C)c1ccc(NS(C)(=O)=O)c(F)c1 (centres undefined) | 27.4 | 1500 |  | 
CC(C(=O)NCc1ccc(C(F)(F)F)nc1SCCC(=O)O)c1ccc(NS(C)(=O)=O)c(F)c1 (centres undefined) |  |  | inactive | Ki ([1]; cho-k1): Not Active
C[C@H](C(=O)NCc1ccc(C(C)(C)C)cc1)c1ccc(NS(C)(=O)=O)c(F)c1 | 28 | 1280 |  | 

More lines, main results first:

Ki ([1]; read-out: Ki) [nM] | IC50 [2] [nM] | inhibition [2] | SMILES | also measured
4.3 |  | inactive | CC(C(=O)NCc1ccc(C(F)(F)F)nc1SCC(F)(F)F)c1ccc(NS(C)(=O)=O)c(F)c1 (centres undefined) | 
4.9 | 620 |  | CC(C(=O)NCc1ccc(C(F)(F)F)nc1SCc1ccccc1Cl)c1ccc(NS(C)(=O)=O)c(F)c1 (centres undefined) | 
2.3 | 279 |  | COc1ccc(CSc2nc(C(F)(F)F)ccc2CNC(=O)C(C)c2ccc(NS(C)(=O)=O)c(F)c2)cc1 (centres undefined) | 
3.9 | 71 |  | CC(C(=O)NCc1ccc(C(F)(F)F)nc1SCc1cccc(C(F)(F)F)c1)c1ccc(NS(C)(=O)=O)c(F)c1 (centres undefined) | 
14.6 |  | inactive | CC(C(=O)NCc1ccc(C(F)(F)F)nc1SCc1ccco1)c1ccc(NS(C)(=O)=O)c(F)c1 (centres undefined) | 
15 |  | inactive | CC(C(=O)NCc1ccc(C(F)(F)F)nc1SCc1cccs1)c1ccc(NS(C)(=O)=O)c(F)c1 (centres undefined) | 
1.9 | 111 |  | CC(C(=O)NCc1ccc(C(F)(F)F)nc1SCCc1ccccc1)c1ccc(NS(C)(=O)=O)c(F)c1 (centres undefined) | 
2.3 | 118 |  | CC(C(=O)NCc1ccc(C(F)(F)F)nc1SCCOc1ccccc1)c1ccc(NS(C)(=O)=O)c(F)c1 (centres undefined) | 
7 | 68 |  | CC(C(=O)NCc1ccc(C(F)(F)F)nc1SCCCBr)c1ccc(NS(C)(=O)=O)c(F)c1 (centres undefined) | 
8.7 | 674 |  | CC(C(=O)NCc1ccc(C(F)(F)F)nc1SCc1ccc(Cl)cc1)c1ccc(NS(C)(=O)=O)c(F)c1 (centres undefined) | 
3.2 | 764 |  | Cc1ccc(CSc2nc(C(F)(F)F)ccc2CNC(=O)C(C)c2ccc(NS(C)(=O)=O)c(F)c2)cc1 (centres undefined) | 
